Data taken from ChEMBL document CHEMBL1687814, “Testing nucleoside analogues as inhibitors of Bacillus anthracis spore germination in vitro and in macrophage cell culture” (Antimicrob Agents Chemother, 2010).
The source made the active and inactive calls. No cut-off for these calls is given here.

Tests used:
Bacillus anthracis [1] = experiment: Ratio of IC50 for inosine/L-alanine-induced Bacillus anthracis Sterne 34F2 spore germination to IC50 for Bacillus anthracis Sterne 34F2 infected in mouse J774A.1 cells assessed as protection against bacteria-induced cytotoxicity; assay type: functional
Bacillus anthracis [2] = experiment: Inhibition of inosine/L-alanine-induced Bacillus anthracis Sterne 34F2 spore germination pretreated for 15 mins before inosine/L-alanine challenge; assay type: functional, organism-based
Bacillus anthracis [3] = experiment: Antibacterial activity against Bacillus anthracis Sterne 34F2 infected in mouse J774A.1 cells assessed as protection against bacteria-induced cytotoxicity using propidium iodide staining after 3 hrs measured every hours for up to 7 hrs; assay type: functional, organism-based
J774.A1 = experiment: Cytotoxicity against mouse J774A1 cells; assay type: cell-based
How it was run: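 Uninfected J774A.1 macrophages, seeded at 8 × 10^5 cells/ml in serum-free DMEM, were given analogues at various final concentrations. Necrosis was assessed by 20 μM propidium iodide fluorescence at 617 nm, in parallel with the infected wells.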

[4] = Increase of Bacillus anthracis Sterne 34F2-induced cytotoxicity in mouse J774A.1 cells using propidium iodide staining measured after 5 hrs infection; assay type: cell-based; conditions: bacillus anthracis str. sterne
Bacillus anthracis [5] = experiment: Activation of Bacillus anthracis Sterne 34F2 spore germination after 1 hr; assay type: functional, organism-based
[6] = Bacillus anthracis, Sterne 34F2, read-out: IC50
[7] = Bacillus anthracis, Sterne 34F2, J774.A1, read-out: IC50

| SMILES | Ratio IC50 (Bacillus anthracis [1]) | IC50 (Bacillus anthracis [2]; [6]) [µM] | IC50 (Bacillus anthracis [3]; [7]) [µM] | Activity (J774.A1) | Activity [4] | IC50 (Bacillus anthracis [2]) | IC50 (Bacillus anthracis [3]) | Activity (Bacillus anthracis [5]) |
| --- | --- | --- | --- | --- | --- | --- | --- | --- |
| Nc1nc2c(ncn2[C@@H]2O[C@H](CO)[C@@H](O)[C@H]2O)c(=S)[nH]1 [THIOGUANOSINE] | 300 | 1000 | 4 | Non-toxic |  |  |  |  |
| Nc1nc2c(nc(O)n2[C@@H]2O[C@H](CO)[C@@H](O)[C@H]2O)c(=O)[nH]1 [8-HYDROXYGUANOSINE] |  |  |  | Non-toxic | Toxic | Not Active | Not Active |  |
| O=c1ncnc2n([C@H]3O[C@@H](CO)[C@H](O)[C@@H]3O)[nH]cc1-2 [ALLOPURINOL RIBOSIDE] |  |  | 650 | Non-toxic |  | Not Active |  |  |
| Nc1cc(S)nc(N)n1 |  |  |  | Non-toxic |  | Not Active | Not Active | inactive |
| O=c1cc[nH]c(=S)[nH]1 [THIOURACIL] |  |  |  | Non-toxic |  | Not Active | Not Active | inactive |
| OC[C@H]1O[C@@H](n2cnc3c(S)ncnc32)[C@H](O)[C@@H]1O [THIOINOSINE] |  |  | 40 | Non-toxic |  | Not Active |  |  |
| OC[C@H]1O[C@@H](n2cnc3c(N4CCCCC4)ncnc32)[C@H](O)[C@@H]1O |  | 1090 |  | Non-toxic |  |  | Not Active |  |
| CC(C)=CCNc1ncnc2c1ncn2[C@@H]1O[C@H](CO)[C@@H](O)[C@H]1O [RIBOPRINE] |  | 360 |  | Non-toxic |  |  | Not Active |  |
| OC[C@H]1O[C@@H](n2cnc3c(O)ncnc32)[C@H](O)[C@@H]1O [INOSINE] |  |  |  | Non-toxic |  |  |  |  |
| Nc1nc(N)c2ncn([C@@H]3O[C@H](CO)[C@@H](O)[C@H]3O)c2n1 |  | 700 |  | Non-toxic |  |  | Not Active |  |
| Nc1nc(=O)[nH]c2c1ncn2[C@@H]1O[C@H](CO)[C@@H](O)[C@H]1O [ISOGUANOSINE] |  |  |  | Non-toxic |  | Not Active | Not Active |  |
| Nc1nc(Cl)c2nc[nH]c2n1 [6-CHLOROGUANINE] |  |  | 200 | Non-toxic |  | Not Active |  |  |
| Nc1nc2c(ncn2[C@@H]2O[C@H](CO)[C@@H](O)[C@H]2O)c(=O)[nH]1 [GUANOSINE] |  |  |  | Non-toxic |  | Not Active | Not Active |  |
| CNc1ncnc2c1ncn2[C@@H]1O[C@H](CO)[C@@H](O)[C@H]1O |  | 190 |  | Non-toxic |  |  | Not Active |  |
| CN(C)c1ncnc2c1ncn2[C@@H]1O[C@H](CO)[C@@H](O)[C@H]1O |  |  |  | Non-toxic |  | Not Active | Not Active |  |
| CCCN(CCC)c1ncnc2c1ncn2[C@@H]1O[C@H](CO)[C@@H](O)[C@H]1O |  | 760 |  | Non-toxic |  |  | Not Active |  |
| CSc1ncnc2c1ncn2[C@@H]1O[C@H](CO)[C@@H](O)[C@H]1O |  | 320 |  | Non-toxic |  |  | Not Active |  |
| OC[C@H]1O[C@@H](n2cnc3cncnc32)[C@H](O)[C@@H]1O [NEBULARINE] |  |  |  | Non-toxic |  | Not Active | Not Active |  |
| CN(Cc1ccccc1)c1ncnc2c1ncn2[C@@H]1O[C@H](CO)[C@@H](O)[C@H]1O |  | 120 |  | Non-toxic | Toxic |  | Not Active |  |
| Nc1nc2c(ncn2COC(CO)CO)c(=O)[nH]1 [GANCICLOVIR] |  |  |  | Non-toxic |  | Not Active | Not Active |  |
| O=C(Nc1ncnc2c1ncn2[C@@H]1O[C@H](CO)[C@@H](O)[C@H]1O)c1ccccc1 |  | 1140 |  | Non-toxic | Toxic |  | Not Active |  |
| C[C@@H](N)C(=O)O [D-ALANINE] |  | 20 | 20 | Non-toxic |  |  |  |  |
| Nc1ncnc2c1ncn2[C@@H]1O[C@H](CO)[C@@H](O)[C@H]1O [ADENOSINE] |  |  |  | Non-toxic |  | Not Active | Not Active |  |

| SMILES | Ratio IC50 (Bacillus anthracis [1]) | IC50 (Bacillus anthracis [2]; [6]) [µM] | IC50 (Bacillus anthracis [3]; [7]) [µM] | Activity (J774.A1) | Activity [4] | IC50 (Bacillus anthracis [2]) | IC50 (Bacillus anthracis [3]) | Activity (Bacillus anthracis [5]) |
| --- | --- | --- | --- | --- | --- | --- | --- | --- |
| Nc1ncc2ncn([C@@H]3O[C@H](CO)[C@@H](O)[C@H]3O)c2n1 |  | 380 |  | Non-toxic |  |  | Not Active |  |
| CCOC(=O)C1CCCN(c2ncnc3c2ncn3[C@@H]2O[C@H](CO)[C@@H](O)[C@H]2O)C1 (stereo partly drawn) |  | 700 |  | Non-toxic |  |  | Not Active |  |
| CSc1nc2ccccc2[nH]1 |  |  |  | Non-toxic |  | Not Active | Not Active |  |
| Nc1nc(Cl)c2ncn([C@@H]3O[C@H](CO)[C@@H](O)[C@H]3O)c2n1 |  | 890 | 190 | Non-toxic |  |  |  |  |
| OC[C@H]1O[C@@H](n2cnc3c(O)nc(O)nc32)[C@H](O)[C@@H]1O [XANTHOSINE] |  | 7190 |  | Non-toxic |  |  | Not Active |  |
| Sc1ncnc2nc[nH]c12 [MERCAPTOPURINE ANHYDROUS] |  |  | 400 | Non-toxic |  | Not Active |  |  |
| CCN(CC)c1ncnc2c1ncn2[C@@H]1O[C@H](CO)[C@@H](O)[C@H]1O |  | 310 |  | Non-toxic |  |  | Not Active |  |
| c1ccc(CNc2ncnc3nc[nH]c23)cc1 [6-BENZYLAMINOPURINE] |  | 1550 |  | Non-toxic |  |  | Not Active |  |
| Nc1ncnc2c1nc(N)n2[C@@H]1O[C@H](CO)[C@@H](O)[C@H]1O |  |  |  | Non-toxic |  | Not Active | Not Active | inactive |
| C[n+]1cn([C@@H]2O[C@H](CO)[C@@H](O)[C@H]2O)c2nc[nH]c(=O)c21 |  |  |  | Non-toxic |  | Not Active | Not Active |  |
| CC(=O)N1CCN(c2ncnc3c2ncn3[C@@H]2O[C@H](CO)[C@@H](O)[C@H]2O)CC1 |  | 50 |  | Non-toxic |  |  | Not Active |  |
| N#Cc1ncnc2nc[nH]c12 |  |  |  | Non-toxic |  | Not Active | Not Active |  |
| Sc1ccccn1 [2-MERCAPTOPYRIDINE] |  |  |  | Non-toxic |  | Not Active | Not Active | inactive |
| Sc1nc2ccccc2[nH]1 [2-MERCAPTOBENZIMIDAZOLE] |  |  |  | Non-toxic |  | Not Active | Not Active |  |
| Nc1ncnc2c1ccn2[C@@H]1O[C@H](CO)[C@@H](O)[C@H]1O [TUBERCIDIN] |  |  |  | Non-toxic |  | Not Active | Not Active |  |
| OC[C@H]1O[C@@H](n2cnc3c(SCc4ccccc4)ncnc32)[C@H](O)[C@@H]1O [6-BENZYLTHIOINOSINE] |  | 50 | 1040 | Non-toxic |  |  |  |  |
| COc1nc(N)nc2c1ncn2[C@@H]1O[C@H](CO)[C@@H](O)[C@H]1O |  | 350 |  | Non-toxic |  |  | Not Active |  |
| Sc1ncccn1 [2-MERCAPTOPYRIMIDINE] |  |  |  | Non-toxic |  | Not Active | Not Active | inactive |
| OC[C@H]1O[C@@H](n2cnc3c(Cl)ncnc32)[C@H](O)[C@@H]1O |  |  |  | Non-toxic |  | Not Active | Not Active |  |
| Oc1ncnc2[nH]ncc12 [ALLOPURINOL] |  |  |  | Non-toxic |  | Not Active | Not Active |  |
| Sc1ccncc1 [4-MERCAPTOPYRIDINE] |  |  |  | Non-toxic |  | Not Active | Not Active | inactive |
| Nc1nc2nc[nH]c2c(=S)[nH]1 [THIOGUANINE] |  |  | 2 | Non-toxic |  | Not Active |  |  |
